Experimental data reported in paper PMC12263870 (Scientific Reports, 2025).

How the values were obtained:
[1] = system: BSA-glycation mediated methylglyoxal (MG); experiment: Anti-glycation assay: BSA-glycation mediated methylglyoxal; assay type: biochemical, bovine; details: for BSA-glycation mediated MG % Inhibition at 500 µM: mean ± SD; for IC50: read-out: BSA-glycation inhibition category by IC50 criteria, category in words
Outline: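 Fluorescence anti-glycation assay. BSA (10 mg/mL) was in 0.1 M phosphate buffer pH 7.4 with 0.02% NaN3, and 14 mM methylglyoxal was in phosphate buffer. Test compound in DMSO was preincubated with buffer and methylglyoxal at 37°C for 2 h. BSA was then added and the mix incubated at 37°C for 1 day. Fluorescence (ex 370/em 450 nm) was read against a no-inhibitor blank. Aminoguanidine hydrochloride was the positive control. Triplicate, two independent experiments, mean ± SD.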

[2] = target: T1, α-amylase (Sus scrofa, UniProt P00690); experiment: Inhibitory kinetic analysis; assay type: biochemical, porcine
T1 sequence (P00690 16-511): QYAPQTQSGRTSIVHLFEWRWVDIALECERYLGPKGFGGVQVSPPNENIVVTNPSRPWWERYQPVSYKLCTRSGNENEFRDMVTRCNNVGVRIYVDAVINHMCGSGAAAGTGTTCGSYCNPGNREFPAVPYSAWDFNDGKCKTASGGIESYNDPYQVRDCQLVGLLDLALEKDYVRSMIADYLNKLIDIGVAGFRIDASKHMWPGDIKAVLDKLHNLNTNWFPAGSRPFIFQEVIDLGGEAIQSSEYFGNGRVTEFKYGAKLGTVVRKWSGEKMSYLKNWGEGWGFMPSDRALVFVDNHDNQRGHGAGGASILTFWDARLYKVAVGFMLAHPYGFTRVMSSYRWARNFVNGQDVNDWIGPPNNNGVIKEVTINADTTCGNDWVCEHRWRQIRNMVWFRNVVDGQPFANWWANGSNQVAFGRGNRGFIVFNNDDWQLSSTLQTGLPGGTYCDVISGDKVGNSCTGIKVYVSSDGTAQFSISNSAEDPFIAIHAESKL
Outline: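 Porcine pancreatic α-amylase (type VI-B) in phosphate buffer pH 6.0 with 0.02% NaN3. Enzyme stock was 1 mg/mL and CNP-G3 stock 0.5 mM. Test compound and enzyme were preincubated at 37°C for 10 min, then CNP-G3 was added at varied concentrations for 30 min at 37°C, read at 405 nm. Three inhibitor concentrations were used. Inhibition type came from Lineweaver–Burk plots, Ki and Kis from secondary slope and intercept plots.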

Row | IC50 [1] [µM] | Structure (SMILES) | further results
1 |  | Cl.N=C(N)NN [Aminoguanidine hydrochloride, reference compound] | BSA-glycation mediated MG % Inhibition at 500 µM [1]: 79.66%
2 | 10.1 to 100 | O=c1cc(-c2ccc(O)cc2)oc2c(Br)c(O)c(Br)c(O)c12 [Compound F2a, 6,8-Dibromoapigenin] | 
3 | 10.1 to 100 | O=c1cc(-c2ccc(O)c(O)c2)oc2cc(O)cc(O)c12 [Compound F3, Luteolin] | 
4 | 10.1 to 100 | O=c1cc(-c2ccc(O)c(O)c2)oc2c(Br)c(O)c(Br)c(O)c12 [Compound F3a, 6,8-Dibromoluteolin] | Ki [2]: 0.18 µM; Inhibition type, α-amylase ([2]; Lineweaver-Burk plot, CNP-G3): mixed-type
5 | 100 to 200 | O=c1c(O)c(-c2ccc(O)cc2O)oc2cc(O)cc(O)c12 [Compound F6, Morin] | 
6 | 10.1 to 100 | O=c1c(O)c(-c2ccc(O)c(O)c2)oc2cc(O)cc(O)c12 [Compound F7, Quercetin] | 
7 |  | O=C1C[C@@H](c2ccc(O)cc2)Oc2cc(O)cc(O)c21 [Compound F11, Naringenin] | BSA-glycation mediated MG % Inhibition at 500 µM [1]: 56.89%
8 | 10.1 to 100 | O=C1C[C@@H](c2ccc(O)cc2)Oc2c(Br)c(O)c(Br)c(O)c21 [Compound F11a, 6,8-Dibromonaringenin] | 
